Test results as given in ChEMBL document CHEMBL1148437, “Synthesis, structure-activity relationships, and mechanism of drug resistance of D- and L-beta-3'-fluoro-2',3'-unsaturated-4'-thionucleosides as anti-HIV agents” (J Med Chem, 2004).

Assays:
[1] = Compounds were evaluated for their potential toxic effect on uninfected […] cells; type: ADME, cell-based; details: Chlorocebus sabaeus
In short: (§1)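 Uninfected cells were seeded in 10-fold serial drug dilutions: Vero at 5×10^3, CEM at 2.5×10^3 and PHA-stimulated PBM at 5×10^4 cells/well. Vero were incubated 3 days, CEM 4 days and PBM 5 days, at 37 °C in 5% CO2. MTT was added overnight, followed by solubilization for 5 h and reading at 570 nm. IC50 was derived by the median effect method.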

[2] = Compounds were evaluated for their potential toxic effect on uninfected PHA-stimulated human Peripheral blood mononuclear (PBM) cells; type: ADME; in short: as §1
PBMC [3] = assay: (§2) Anti-HIV activity in Human peripheral blood mononuclear (PBM) cells; type: functional
In short: (§3)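 PHA-stimulated (2-3 days) human PBM cells from healthy seronegative donors, Ficoll-Hypaque isolated; bulk infection 1 h (HIV-1 LAI reference; xxBru clone), 100 TCID50/1×10^7 cells (flask) or 200 TCID50/6×10^5 cells/well; 10-fold serial dilutions; RPMI-1640, 16% FBS, IL-2, DEAE-dextran; 5 days 37 °C; supernatant RT activity (poly(rA)·oligo(dT), 3H-TTP); EC50/EC90 by median effect method.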

PBMC [4] = assay: as §2; type: functional, cell-based; in short: as §3
[5] = Compounds were evaluated for their potential toxic effect on uninfected PHA-stimulated human T-lymphoblastoid cell line (CEM); type: ADME; in short: as §1
PBMC [6] = assay: Antiviral activity against wild type HIV virus(xxBRU) in Human peripheral blood mononuclear (PBM) cells; type: functional; in short: as §3
PBMC [7] = assay: Antiviral activity against drug-resistant HIV-1 virus (M184v) in Human peripheral blood mononuclear (PBM) cells; type: functional
In short: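 PHA-stimulated (2-3 days) human PBM cells from seronegative donors infected 1 h in bulk with molecular clone HIV-1 M184Vpitt, then cultured with 10-fold serial compound dilutions in IL-2–supplemented RPMI-1640, 5 days, 37 °C, 5% CO2. Supernatant virus pelleted and assayed for RT activity (poly(rA)·oligo(dT), 3H-TTP, 2 h, 37 °C). EC50/EC90 from concentration-response curves by median effect method.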

Compound	IC50 [1] [µM]	IC50 [2] [µM]	EC90 (PBMC [3]) [µM]	EC50 (PBMC [4]) [µM]	IC50 [5] [µM]	EC90 (PBMC [6]) [µM]	EC90 (PBMC [7]) [µM]
Nc1nc(=O)n([C@H]2C=C(F)[C@@H](CO)S2)cc1F	> 100	> 100	> 100	> 100	> 100	–	–
Nc1ccn([C@@H]2CS[C@H](CO)O2)c(=O)n1 [LAMIVUDINE]	–	–	–	–	–	0.08	–
Nc1ccn([C@@H]2C=C(F)[C@H](CO)S2)c(=O)n1	> 100	> 100	1.7	0.13	> 100	1.7	> 100
Nc1ccn([C@H]2C=C(F)[C@@H](CO)S2)c(=O)n1	> 100	> 100	> 100	> 100	> 100	–	–
Nc1nc(O)c2ncn([C@@H]3C=C(F)[C@H](CO)S3)c2n1	> 100	> 100	> 100	43.9	> 100	–	–
OC[C@@H]1S[C@H](n2cnc3c(O)ncnc32)C=C1F	> 100	> 100	> 100	> 100	> 100	–	–
O=c1ccn([C@H]2C=C(F)[C@@H](CO)S2)c(=O)[nH]1	> 100	> 100	> 100	> 100	> 100	–	–
Nc1nc(O)c2ncn([C@H]3C=C(F)[C@@H](CO)S3)c2n1	> 100	> 100	> 100	23.4	> 100	–	–
Cc1cn([C@H]2C[C@H](N=[N+]=[N-])[C@@H](CO)O2)c(=O)[nH]c1=O [ZIDOVUDINE]	29	> 100	0.01	–	14.3	0.01	0.003
Cc1cn([C@@H]2C=C(F)[C@H](CO)S2)c(=O)[nH]c1=O	> 100	> 100	> 100	> 100	≥ 100	–	–
OC[C@H]1S[C@@H](n2cnc3c(O)ncnc32)C=C1F	> 100	> 100	> 100	> 100	> 100	–	–
Nc1ncnc2c1ncn2[C@@H]1C=C(F)[C@H](CO)S1	> 100	> 100	57	14.9	> 100	–	–
O=c1ccn([C@@H]2C=C(F)[C@H](CO)S2)c(=O)[nH]1	> 100	> 100	> 100	> 100	> 100	–	–
Nc1ncnc2c1ncn2[C@H]1C=C(F)[C@@H](CO)S1	> 100	> 100	> 100	> 100	> 100	–	–
Nc1nc(=O)n([C@@H]2C=C(F)[C@H](CO)S2)cc1F	88.1	> 100	0.35	0.031	> 100	0.35	> 100
Cc1cn([C@H]2C=C(F)[C@@H](CO)S2)c(=O)[nH]c1=O	> 100	> 100	> 100	> 100	> 100	–	–
